# From PubChem
# Sampled rows, rich in hits. Any-hit rate of the full collection: about 3%.
# Exocytosis inh – lytic granule exocytosis inhibition. TALL-104 LAMP-1 surface exposure, flow cytometry; cells stimulated with thapsigargin and PMA. inhibition, % at 10 µM. 0.66% of 360,000 active. AID 651702;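 active means inhibition above about 55%, limit read from the data; inconclusive means no clear call, values can overlap the other calls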
# Myeloid diff 2 – compounds promoting myeloid differentiation; ER-HoxA9 myeloid progenitors, lysozyme-GFP differentiation, flow cytometry; calls only at 10 µM; 1% of 360,000 active; AID 624256;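 active means normalized GFP-positive differentiation at or above the plate's own cutoff, the solvent-only control mean plus 3 SD; inconclusive means no clear call, values can overlap the other calls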;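 further: cells exposed to compound for four days before flow analysis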
# Cardio protect – myocardial damage modulation in H9c2 cells; AID 588492; H9c2 cardiomyocytes, H2O2 injury protection, ATPLite, 2 h; 0.63% of 360,000 active; protection from H2O2 cell death, % at 20 µM;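 active means compounds giving at least 50% protection of heart cells from peroxide-induced death in the single-dose screen, raw or plate-pattern-corrected value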;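 further: 0% = DMSO wells with peroxide and 100% = DMSO wells without peroxide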
# Pemphigus Ab inh – human desmoglein-3 autoantibody binding inhibition; P32926; DSG3-coupled beads, scFv-anti-DSG3-GFP binding, flow cytometry; active compounds read low; binding (percent of control), % at 10 µM; 0.48% of 310,000 active; AID 588358;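 active means binding more than 3 SD below its plate's average and above zero; inconclusive means below that plate limit but binding exactly zero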;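 further: hits lower antibody fragment binding to DSG3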
# HNF4A DNA FP – change in binding of human HNF4 alpha to DNA; P41235; HNF4a-FITC DNA binding, fluorescence polarization, 1 h; activity change, % at 10 µM; 0.3% of 360,000 active; AID 1224865; in the data active means activity change above about 30%, passing the limit was not always enough
# Target sequence (P41235 whole entry, looked up): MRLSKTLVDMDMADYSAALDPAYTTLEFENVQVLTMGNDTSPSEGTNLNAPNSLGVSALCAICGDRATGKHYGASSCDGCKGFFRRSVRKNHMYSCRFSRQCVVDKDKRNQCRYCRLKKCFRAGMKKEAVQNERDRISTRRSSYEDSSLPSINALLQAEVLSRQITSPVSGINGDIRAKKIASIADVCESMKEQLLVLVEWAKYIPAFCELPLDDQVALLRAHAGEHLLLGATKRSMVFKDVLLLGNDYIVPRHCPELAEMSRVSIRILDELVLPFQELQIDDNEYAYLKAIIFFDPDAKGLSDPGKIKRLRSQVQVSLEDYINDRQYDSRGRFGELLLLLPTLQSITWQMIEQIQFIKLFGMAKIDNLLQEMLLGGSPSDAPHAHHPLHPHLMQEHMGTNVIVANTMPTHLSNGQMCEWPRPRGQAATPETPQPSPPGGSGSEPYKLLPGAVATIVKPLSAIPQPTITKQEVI
# SENP1 inh – inhibitors of human SENP1 SUMO protease catalytic domain; Q9P0U3; recombinant SENP1 catalytic domain, CyPet-SUMO1-YPet FRET cleavage; inhibition, % at 10 µM; 0.21% of 360,000 active; AID 624204;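 active means inhibition at least 30% at 10 µM, raw YFP signal under a set limit, fluorescence ratio 0.5 to 1.5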;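 further: 0% = enzyme with DMSO and 100% = no enzyme wells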
#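 Test system: human SENP1 catalytic domain; medium: Tris pH 8 buffer plus EDTA, NaCl, BME, BSA, NP40, catalase; incubation: 50 min reaction at room temperature; technique: FRET, CFP and YFP emission; controls: no-enzyme low control and enzyme-plus-DMSO high control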
# * hit, by the source's call; i = inactive; ? = inconclusive; / = no result given; + = active, no number.
SMILES,Exocytosis inh,Myeloid diff 2,Cardio protect,Pemphigus Ab inh,HNF4A DNA FP,SENP1 inh
COc1ccc(C(C)=O)cc1Cn1c(C)c(C(=O)NCc2ccc(C(C)C)cc2)sc1=O,5.8,+,-0.9,/,-5.6,3.7
Cc1ccc(NC(=O)N2CCCC2C(=O)Nc2ccc3c(c2)OCCO3)cc1 (centres undefined),-14.6,i,1.5,107.0,-1.7,2.1
O=C1C2CCCCC2C(=O)N1c1cccc(OS(=O)(=O)c2ccccc2)c1 (centres undefined),-0.2,i,1.1,118.4,-3.3,0.7
COc1cc(Nc2cc(C)nc3ncnn23)cc(OC)c1OC,-2.2,i,1.4,112.7,-3.0,0.6
CCCN1CCC(=O)N([C@H](CSc2ccc(OC)cc2)Cc2ccccc2)CC1,3.0,+,-5.5,110.3,-1.4,-10.4
O=c1sc(N2CCN(c3ccccc3F)CC2)nc2ccsc12,-7.1,i,-12.3,94.8,-0.7,-22.4
CCOc1ccc2[nH]c(=O)c(CN(Cc3cccs3)C(CC)c3nnnn3C(C)(C)CC)cc2c1 (centres undefined),1.0,i,67.0*,/,-0.1,-21.5
CCc1ccc(NC(=O)C2CCC(CNC(=O)[C@@H]3Cc4ccccc4CN3)CC2)cc1 (some centres undefined),0.6,i,1.8,102.9,-2.1,2.3
CCOc1ccc(-n2cc(-c3ccccc3)c3c(=S)nc[nH]c32)cc1,-5.2,i,52.3*,127.9,-3.7,-1.0
CCOC(=O)c1ccccc1NS(=O)(=O)c1ccc(OCC)cc1,4.7,+,-8.0,101.5,3.0,3.5
CCOc1ccc(N2CC(C(=O)Nc3ccc(N4CCOCC4)cc3)CC2=O)cc1 (centres undefined),1.0,i,-3.1,-10.4*,-10.1,3.5
C#CCN1c2ccccc2Sc2cccnc21,-2.5,i,0.8,97.2,-2.4,0.0
COCCCN(Cc1ccco1)C(=O)Cn1ncc2c([nH]c3ccccc32)c1=O,5.8,i,59.7*,100.5,-0.1,-6.4
O=C(N/N=C/c1cccc2cccnc12)c1ccccc1O,3.2,i,4.6,99.6,1.1,1.0
Cc1ccccc1-n1sc2cc(F)ccc2c1=O,70.7*,i,-25.4,68.7*,5.4,2.7
Cc1cccn2c(=O)c(/C=C(\C#N)C(=O)NC3CCS(=O)(=O)C3)c(Oc3ccc(F)cc3)nc12 (centres undefined),74.5*,i,3.4,106.1,-2.1,-20.8
O=c1c2cc(C(F)(F)F)ccc2sn1-c1ccccc1,31.2,i,-33.4,68.1*,-1.4,-0.4
Cc1nonc1OCCNc1ccc([N+](=O)[O-])cc1[N+](=O)[O-],0.4,i,3.0,100.7,3.3,-22.8
O=c1[nH]n(Cc2ccccc2)c(=O)c2ccccc12,4.0,i,56.5*,94.3,1.1,2.0
CC1COc2ccccc2N1C(=O)c1ccc(Cl)nc1 (centres undefined),-1.9,i,0.0,104.7,-1.9,-0.8
CC1(C)N=C(N)N=C(N)N1c1ccc(OCCCOc2ccccc2)c(Cl)c1,-3.2,?,2.6,113.7,49.9*,-0.9
C#CCOCCOCCOCCNc1nc(N2CCN(C(=O)CCCCCCCCCCNC(=O)Cn3cc(CCCCCN)nn3)CC2)nc(N2CCN(C(=O)CCCCCCCCCCNC(=O)[C@@H](CCSC)n3cc(CCO)nn3)CC2)n1,65.1*,i,13.1,/,15.6,0.4
Cc1cccc(NC(=O)N2C3CCCC2CC(NC(=O)C(C)(C)C)C3)c1 (centres undefined),-5.4,i,12.2,112.9,-1.6,-0.6
CC(C)C1C(=O)N(Cc2cn(CCC3OCCO3)nn2)CCS(=O)(=O)N1Cc1ccc(-c2ccc(F)cc2)cc1 (centres undefined),-2.7,i,5.4,96.2,-1.8,0.6
O=C(NCC1CCCO1)c1nn2c(C(F)(F)F)cc(-c3ccc(Br)o3)nc2c1Br (centres undefined),-5.8,i,10.5,/,0.9,-20.7
COc1ccc(-n2c(N)c(C(=O)NCC3CCCO3)c3nc4ccccc4nc32)c(OC)c1 (centres undefined),3.2,i,36.7,72.9*,2.9,-24.4
Cc1cc(Cl)ccc1C(=O)C1CCCN(C(=O)CN2CCOC2=O)C1 (centres undefined),-0.5,i,2.2,100.7,-1.6,1.6
